NR2E3 ag-1: inhibitors of NR2E3-RetCOR corepressor binding, primary screen, NR2E3 agonist project, biochemical, TR-FRET, GST-NR2E3, biotin-RetCOR; Photoreceptor-specific nuclear receptor (Homo sapiens), Q9Y5X4; 1536-well; inhibition of corepressor binding, % at 4.78 µM; 320,000 compounds, 0.12% hits;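 active = percent inhibition above the cutoff of mean plus 3 SD of all tested compounds, set per screening campaign, cut at about 20% in these data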;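 also: 0% = DMSO wells and 100% = biotin wells as full block of FRET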
Target sequence (Q9Y5X4 whole entry, looked up): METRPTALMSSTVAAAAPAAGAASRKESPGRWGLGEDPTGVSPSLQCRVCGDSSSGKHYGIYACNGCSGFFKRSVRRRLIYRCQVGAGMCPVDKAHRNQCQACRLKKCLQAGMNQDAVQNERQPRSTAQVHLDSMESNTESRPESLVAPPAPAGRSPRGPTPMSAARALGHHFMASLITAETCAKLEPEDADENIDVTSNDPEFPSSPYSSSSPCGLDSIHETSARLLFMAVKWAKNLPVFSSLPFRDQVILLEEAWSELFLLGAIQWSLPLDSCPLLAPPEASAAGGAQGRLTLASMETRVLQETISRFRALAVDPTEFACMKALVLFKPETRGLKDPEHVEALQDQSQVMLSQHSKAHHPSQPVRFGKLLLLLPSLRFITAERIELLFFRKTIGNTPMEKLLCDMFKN
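system = GST-tagged NR2E3 plus biotinylated RetCOR corepressor | input = 1.35 nM GST-NR2E3 | also added = 7 nM biotin-RetCOR | schedule = 5 h incubation at 4 °C | measured by = TR-FRET with europium anti-GST and streptavidin-D2, 340 nm excitation | read-out = percent loss of FRET ratio relative to control wells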
Myeloid diff 2: induction of myeloid progenitor differentiation, primary screen, cell-based, flow cytometry, MLPCN library; AID 624256, 2012; 360,000 compounds, 1% hits; ER-HoxA9 myeloid progenitors, lysozyme-GFP differentiation; calls only at 10 µM;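 active = normalized GFP-positive differentiation at or above the plate's own cutoff, the solvent-only control mean plus 3 SD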;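 also: cells exposed to compound for four days before flow analysis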
T cell HTS: modulators of CD8 T cell-vesicle binding, primary screen, mouse 2C CD8+ T cells, flow cytometry | 2C CD8+ T cell-vesicle binding; active compounds read low | response (vesicle binding), % at 7 µM | 330,000 compounds, 0.068% hits | AID 2052, 2009;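 active = response, share of CD8 T cells binding vesicles, and their 90th percentile fluorescence all below set limits, cut at about 80% in these data, passing the limit was not always enough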;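 also: values below 100% mean blocked vesicle binding to the CD8+ T cells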
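Test system: purified 2C TCR transgenic mouse naive CD8+ T cells. Probe or stimulus: QL9-peptide-loaded Drosophila micro-vesicles bearing Ld, ICAM-1 and B7-1. Incubation: binding step 1.5 h, 37 °C, antibody labelling 20 min, ice. Measured by: flow cytometry of vesicle-bound cells.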
NR2E3 ag-2: NR2E3 agonists in two-hybrid cells, primary screen, cell-based, luminescence, CHO-S, Gal4-NCOR/VP16-NR2E3. Photoreceptor-specific nuclear receptor (Homo sapiens), Q9Y5X4. luciferase. inhibition of corepressor binding, % at 3.98 µM. 360,000 compounds, 0.35% hits. AID 602229, 2012;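 active = inhibition above the mean of all tested compounds plus 3 SD, cut at about 70% in these data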;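 also: 0% = DMSO with NR2E3 transfected cells and 100% = cells lacking NR2E3 construct; higher means lower luciferase signal from less NR2E3 corepressor binding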
FXN GAA850 act: FXN promoter activators, primary screen, cell-based, luciferase luminescence, HEK293 lucGAA850; AID 540364, 2011; 360,000 compounds, 0.56% hits; HEK293 lucGAA850 FXN promoter luciferase reporter, 24 h; percent of 10 µM SAHA response; activation, % at 6 µM;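 active = activation above the average of all compounds screened plus 3 SD, cutoff fixed separately per campaign, cut at about 7.5% in these data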;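 also: 0% = DMSO wells and 100% = 10 µM SAHA wells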
GAA30 counter: GAA30 FXN promoter activators, confirmation, counter-screen for GAA850 frataxin promoter activator project, cell-based, luminescence, HEK293, lucGAA30, triplicate; shares compounds with FXN GAA850 act; HEK293 lucGAA30 FXN promoter luciferase, 24 h; DMSO = 0%, 5 µM ipriflavone = 100%; activation, % at 6 µM; 1,900 compounds, 66% hits; AID 588350, 2011;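 active = mean activation above the mean of solvent-only control wells plus 3 SD, cut at about 22% in these data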;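 also: counterscreen of GAA850 promoter hits where activity marks nonselective or luminescence artifacts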
FXN GAA850 conf: FXN GAA850 promoter activators in reporter cells, confirmation, cell-based, luminescence, HEK293 lucGAA850, triplicate. shares compounds with FXN GAA850 act. HEK293 lucGAA850 FXN promoter luciferase reporter, 24 h; 100% = activation by SAHA. activation, % at 6 µM. 1,900 compounds, 86% hits;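 active = mean activation above a set limit taken from the primary screen, cut at about 8% in these data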;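 also: 0% = DMSO wells and 100% = 10 µM SAHA wells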
Active calls of the source: *; i = inactive; ? = inconclusive; . = not tested or not shown. Sampled rows, rich in hits. Any-hit rate of the full collection: about 2%.

SMILES | NR2E3 ag-1 | Myeloid diff 2 | T cell HTS | NR2E3 ag-2 | FXN GAA850 act | GAA30 counter | FXN GAA850 conf
Cc1ccc(Cn2c(SCC(=O)NCc3ccco3)nc3ccsc3c2=O)cc1 | 3 | i | 261 | 0 | 8.8* | 31* | 17*
CS(=O)(=O)c1ccc(Sc2nc3ccccc3s2)c([N+](=O)[O-])c1 | -1 | ? | 162 | -10 | -17 | . | .
OC1CCCN(c2c3c(nc4cc(-c5cccc(F)c5)nn24)CCCC3)C1 (stereo not given) | 4 | i | 209 | -77 | 14* | 92* | 32*
O=C(CCN1CCCCCC1)Nc1ccccc1F | -1 | i | 164 | -11 | 0 | . | .
CCC[C@H]1CN(c2ccc(Br)cc2)C(=O)[C@@H]1CC(=O)Nc1ccc(OC)cc1 | . | i | . | -2 | -1 | . | .
CCN(CC)S(=O)(=O)c1cc(NC(=O)Cn2ncc(Cl)c(Cl)c2=O)ccc1C | 3 | ? | 112 | 16 | 12* | 11 | 15*
Cc1ccc(C2CC(=O)C(C=NCCN3CCN(CC(=O)Nc4cc(C)cc(C)c4)CC3)=C(O)C2)cc1 (stereo not given) | . | i | . | -18 | 8.5* | 13 | 6
COc1cc2c(cc1NC(=O)C1CCCO1)oc1ccccc12 (stereo not given) | -1 | i | 264 | -164 | 8.6* | 109* | 31*
COCCC(=O)N1CCC(Oc2ccc(C(=O)N(C)Cc3cc(C)no3)cc2)CC1 | 3 | i | 334 | -1 | 0 | . | .
C=CCN(CC=C)S(=O)(=O)c1ccc(NC(=S)NC(=O)C2CC2)cc1 | 0 | i | 152 | -6 | 5 | . | .
CCS(=O)(=O)N1Cc2ccccc2CC1C(=O)NC(C)C12CC3CC(CC(C3)C1)C2 (stereo not given) | -3 | i | 159 | -25 | 12* | 27* | 14*
O=C1Nc2cc(C(=O)N3CCN(c4ccccc4F)CC3)ccc2NC1CSCc1ccccc1F (stereo not given) | -2 | . | 158 | . | . | . | .
Cc1c(NC(=O)C(C)OC(=O)c2cccs2)c(=O)n(-c2ccccc2)n1C (stereo not given) | 0 | i | 374 | -10 | -1 | . | .
CC1(C)C(=O)NCCN1C(=O)CCC(=O)O | 8 | i | 570 | 8 | 7.9* | 16 | 5
Cc1c(-c2nc(N)nc(Nc3ccccc3F)n2)oc2ccccc12 | -2 | i | 198 | -115 | 14* | 112* | 48*
COCCOC(=O)C1=C(C)NC(=O)NC1c1ccc(OC(=O)c2ccco2)c(OC)c1 (stereo not given) | 0 | i | 506 | 13 | 13* | 33* | 10*
O=C(C(Cc1ccccc1)NS(=O)(=O)c1cccc2cccnc12)N1CCc2ccccc21 (stereo not given) | 0 | i | 409 | 9 | 13* | 24* | 9.1*
CCOC(=O)N1CCN(c2ccc(S(=O)(=O)N3CCC(C)CC3)cc2[N+](=O)[O-])CC1 | -1 | i | 220 | 43 | 2 | . | .
CCOc1cc(-c2nc3ccccc3s2)ccc1O | 0 | i | 63 | -50 | 9.4* | 99* | 29*
O=C(NC(NNc1ccc([N+](=O)[O-])cc1)(C(F)(F)F)C(F)(F)F)c1ccccc1Cl | 4 | i | 438 | -12 | -5 | . | .
Cc1cc(Cl)c2oc(C(=O)N3CCN(C(=O)c4ccco4)CC3)c(C)c2c1 | -2 | ? | 313 | -91 | 9.8* | 114* | 40*
O=C(O)C1C(c2ccccc2)c2ccccc2C(O)C1CO (stereo not given) | . | i | . | -18 | -1 | . | .
Cc1ccc(NC(=O)C2CCCN(c3ncccn3)C2)cc1F (stereo not given) | 1 | i | 644 | -73 | 7.6* | 113* | 32*
CC1(C)C2CCC(C2)C1(C)NC(=O)CNCC1CCCCC1 (stereo not given) | 1 | i | 879 | -16 | 10* | 30* | 14*
Nc1nc(CSc2ccccc2)nc(N2CCCCC2)n1 | 3 | i | 482 | -85 | 7.9* | 98* | 29*
SMILES | NR2E3 ag-1 | Myeloid diff 2 | T cell HTS | NR2E3 ag-2 | FXN GAA850 act | GAA30 counter | FXN GAA850 conf
Nc1nc(N)nc(-c2cc([N+](=O)[O-])ccc2O)n1 | 0 | i | 526 | 33 | 17* | 69* | 51*
COc1ccc(CCN(C)C(=O)CCc2nnc(-c3ccccc3)o2)cc1OC | 2 | i | 237 | -142 | 9.3* | 110* | 31*
FC(F)Oc1ccc(C2N=C(c3ccccc3)NO2)cc1 (stereo not given) | 6 | i | 480 | -149 | 7.9* | 118* | 41*
Cc1cc(C2=NNC(=NC3CCCCC3)SC2)c(C)n1-c1c(C)n(C)n(-c2ccccc2)c1=O | 2 | i | 174 | -48 | 1 | . | .
O=C(Nc1ccccc1C(=O)NC(Cc1ccccc1)C(=O)NC1CCCCC1)c1ccccc1 (stereo not given) | -2 | i | 170 | 4 | 7.7* | 15 | 6
O=C(NCCCN1CCCC1)c1ccc(CS(=O)(=O)c2ccc(Cl)cc2)o1 | -2 | i | 221 | -13 | 0 | . | .
Cc1ccc2nc(-c3cccnc3)c(Nc3ccccc3C)n2c1 | 3 | i | 378 | 9 | 0 | . | .
CC1(C(=O)NCc2ccccc2)CCC(=O)N1CCCn1ccnc1 (stereo not given) | . | i | . | 5 | . | . | .
COc1cc(OC)nc(Nc2nc(C(N)Cc3ccc(Cl)cc3)cs2)n1 (stereo not given) | . | i | . | -12 | -1 | . | .
O=C(Cn1ncc(Cl)c(Cl)c1=O)c1ccc2c(c1)OCCO2 | . | . | 219 | 39 | 8.6* | 8 | 18*
C(=C\c1ccccc1)/CN1CCN(C(c2cccc3ccccc23)c2nnnn2-c2ccc3c(c2)OCCO3)CC1 (stereo not given) | . | i | . | 7 | . | . | .
CCOC(=O)/C(=N\Nc1ccc(Cl)cc1)c1csc(Nc2ccccc2)n1 | 1 | i | 50 | -23 | 8.0* | 34* | 24*
CN(C)S(=O)(=O)c1cccc(NC(=O)c2cccc(NS(=O)(=O)c3ccccc3)c2)c1 | 1 | i | 383 | 14 | -1 | . | .
CCOC(=O)c1ccc2[nH]c3c(c2c1)CCCCC3=O | 3 | i | 354 | -101 | 8.1* | 65* | 25*
